Screens (PubChem BioAssay)
Sampled rows, rich in hits. Any-hit rate of the full collection: about 2.3%.
Bfl-1 A1 inh = inhibitors of the anti-apoptotic protein A1, read as caspase activation; caspase activation, % (no concentration beside the values); hit rate 0.066% among 330,000; AID 2462; MEF A1-2A-BIM cells, Caspase-Glo 3/7 luminescence, 3 h; percent of clofoctol response, vehicle zero;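 active means over half of replicate activation scores above 10%, or exactly half above 10 with the replicate mean above 10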
KLF5 inh = suppresses KLF5 promoter-driven expression. DLD-1 KLF5 promoter-luciferase reporter, luminescence. inhibition, % at 5 µM. hit rate 0.23% among 290,000;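 active means inhibition above a per-plate limit of that plate's mean compound inhibition plus 3 SD, cut at about 60% in these data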;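 further: 0% = DMSO wells and 100% = LY294002 at 200 µM; higher means less KLF5 promoter-driven luciferase light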
Beta cell apopt = beta cell apoptosis inhibition. hit rate 0.8% among 300,000. protection from apoptosis, % (test concentration not listed). INS-1E cytokine-induced death, ATP luminescence, 48 h; percent of positive-control rescue, neutral wells zero;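 active means Every replicate reaches about 75%, or at least half do and their mean reaches it too, limit read from the data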;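 further: 0% = cytokine-treated negative control wells and 100% = positive control rescue; higher means more ATP so stronger rescue from cytokine killing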
T cruzi inh = blocks replication of Trypanosoma cruzi; T. cruzi beta-gal in NIH3T3, luminescence, 90 h; inhibition, % (concentration not given with the values); hit rate 1.4% among 300,000; AID 1885;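 active means mean inhibition across valid replicates above about 55%, limit read from the data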;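 further: signal also drops with host cell toxicity which is not excluded here; 0% = plate median of DMSO wells and 100% = zero luminescence signal; higher percent means less beta-gal luminescence so fewer parasites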
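System – NIH/3T3 host cells with β-galactosidase reporter T. cruzi · Doses – single 50 nL compound addition per well in DMSO · Reagent – 5000 T. cruzi trypomastigotes/well · Medium – Low-serum DMEM with 2% FBS · Timing – ≥90 h infection period, 3 h prior cell attachment · Evaluation – parasite load inhibition, % · Technique – GalScreen luminescence, 60 min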
HIF activator = HIF pathway transcriptional activation; activation, % at 7.5 µM (by protocol); U2OS HRE-luciferase reporter, luminescence; normalized: DMSO 0%, desferrioxamine 100%; hit rate 0.32% among 300,000; AID 1910;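 active means mean activation of at least 10% of the iron chelator positive control signal, with at least half of replicates also reaching 10%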
* = called active by the depositor; ? = inconclusive; / = no result given.

SMILES	Bfl-1 A1 inh	KLF5 inh	Beta cell apopt	T cruzi inh	HIF activator
COCc1ccc(CN2CCCC(CCC(=O)NCc3cccc(OC)c3)C2)o1 (stereo unspecified)	-0.9	-7.5	-2.4	59.1*	-0.1
CCCCn1c2c(c(=N)c3c1CCC3)CCC2	0.2	21.9	48.0	/	/
CCCCN(CCCC)S(=O)(=O)c1ccc(NC(=O)c2ccc([N+](=O)[O-])cc2Cl)cc1	-0.4	-2.1	-2.6	79.1*	-1.1
N/C(=N\OC(=O)COc1ccc2ccccc2c1Br)c1ccncc1	-0.9	-45.3	1.2	55.7*	3.4
Clc1cc(Br)ccc1OCCOCCN1CCCC1	1.3	-62.3	0.5	59.5*	0.0
C#CCOCCOCCOCCNc1nc(N2CCN(C(=O)CCCCCCCCCCNC(=O)[C@H]([C@@H](C)CC)n3cc(CCCCCN)nn3)CC2)nc(N2CCN(C(=O)CCCCCCCCCCNC(=O)[C@@H]([C@H](C)CC)n3cc(CCCCCN)nn3)CC2)n1	6.6*	/	114.8*	/	/
O=C(CCN1CCCCCC1)c1ccccc1	0.3	-7.8	-18.8	/	/
CC(=O)n1cc([C@H]2C=C(C(=O)N3CCN(Cc4ccc5c(c4)OCO5)CC3)O[C@@H](OCc3ccc(CO)cc3)C2)c2ccccc21	-0.4	9.4	28.0	56.0*	-3.3
COc1ccc(-c2cc3c(=O)n(CC(=O)NCCCN4CCC(N5CCCCC5)CC4)nc(C)n3n2)cc1	-0.4	-11.8	-12.2	55.8*	-0.2
FC(F)(F)c1cccc(NC(=S)NC(c2ccccc2)c2ccccc2)c1	0.2	-15.1	44.0	60.5*	-0.2
Nc1nc(Nc2ccccc2)nc(NCc2ccco2)c1[N+](=O)[O-]	-1.0	1.9	-7.7	9.5	1.1
COCCN(C(=O)CCC(=O)Nc1cc(C)on1)C(C(=O)NC(C)(C)C)c1cccc(OC)c1OC (stereo unspecified)	0.3	-13.5	5.0	-5.5	0.2
O=C(NCCc1ccc(Cl)cc1)C1COc2ccccc2O1 (stereo unspecified)	-0.1	1.1	/	-0.1	1.0
COc1ccc2nc(C)cc(N/N=C/c3ccc(F)cc3)c2c1	1.8	-17.4	107.3*	60.8*	-3.8
Cc1ccc(NC(=O)Cc2ccccc2)cc1S(=O)(=O)N1CCOCC1	1.4	/	2.4	/	/
CN(C)C(CNC(=O)c1c(F)cccc1Cl)c1ccco1 (stereo unspecified)	-0.5	-28.6	-1.5	-6.0	-1.1
COCc1c(C(=O)OCC(=O)NCc2ccco2)oc2ccccc12	0.6	/	-4.0	/	/
Cc1cc(C)nc(N/N=C/c2ccccc2OCc2ccc(Br)cc2)n1	-1.7	-27.4	-5.9	7.3	1.8
O=C(NCC1CCCO1)c1sc2cc(Cl)ccc2c1Cl (stereo unspecified)	-0.5	-104.3	3.4	9.7	9.9*
COc1ccc(NS(=O)(=O)c2cccc(NC(=O)c3ccc(Cl)nc3)c2)cc1	-0.4	12.2	107.0*	-40.7	0.3
CCOC(=O)c1c(C)[nH]c2cc(Br)c(OC)cc12	?	-19.7	-3.2	/	/
CN(C)CCCn1c(SCC(=O)N2CC(=O)Nc3ccccc32)nc2ccccc2c1=O	-0.1	-14.5	-14.1	24.9	-0.5
COc1ccc(CCNC(=O)CCOc2cc(C)ccc2C)cc1OC	-1.0	-10.7	-7.8	13.3	-0.6
O=C(c1cccc(C(F)(F)F)c1)C1CCCN(C(=O)Cn2cncn2)C1 (stereo unspecified)	0.0	-20.9	-1.8	-9.1	11.3*
COc1ccccc1CNc1ccc2c(c1)CCC2	-0.4	-18.8	17.3	54.9*	-0.1
SMILES	Bfl-1 A1 inh	KLF5 inh	Beta cell apopt	T cruzi inh	HIF activator
COc1ccc(NC(=O)c2cccc(S(=O)(=O)N3CCN(C)CC3)c2)c(OC)c1	-0.3	17.4	5.0	17.2	0.5
COc1ccc(N2CCN(C(=O)CCCN3C(=O)c4cccc5cccc(c45)C3=O)CC2)cc1	-0.4	-2.9	9.3	74.8*	-0.5
COc1cc(S(=O)(=O)N2CCC(O)(c3cccc(C(F)(F)F)c3)CC2)ccc1-n1cnnn1	2.0	10.7	-5.6	60.9*	-0.2
COc1cc(CNCCCN2CCOCC2)cc(Br)c1OCc1ccc(Cl)cc1	0.8	-18.7	18.9	59.2*	-0.9
CCCCNc1c(-c2ccc(-c3cccc(Cl)c3)cc2)nc2ccccn12	-7.6	/	109.9*	22.3	0.0
CC1CCCC(C)N1CC(O)COC1CCC(C(C)(C)C)CC1 (stereo unspecified)	0.3	-27.6	-8.2	34.6	-39.6
O=C(Nc1ccccc1N1CCOCC1)c1ccc([N+](=O)[O-])s1	-0.9	/	37.0	/	/
